Data reported in ChEMBL document CHEMBL1649269, “In vitro activities of three new dihydrofolate reductase inhibitors against clinical isolates of gram-positive bacteria” (2009).
Converted amounts (≈) assume the structure as drawn.

Assays:
[1] = Antimicrobial activity against Group G Streptococcus assessed as susceptible isolates by agar dilution method; type: functional, Streptococcus sp. 'group G'
Procedure, shortened: (§1)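 Clinical isolates of beta-hemolytic streptococci, S. mitis and S. pneumoniae were tested by CLSI methodology, with Mueller-Hinton medium supplemented with 5% lysed horse blood. S. aureus ATCC 29213 and S. pneumoniae ATCC 49619 served as control strains. The percentage of susceptible isolates was derived from CLSI breakpoints.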

[2] = system: Streptococcus pneumoniae; test: Antimicrobial activity against Streptococcus pneumoniae by agar dilution method; type: functional; procedure, shortened: as §1
[3] = system: Listeria monocytogenes; test: Antimicrobial activity against Listeria monocytogenes by agar dilution method; type: functional
Procedure, shortened: (§2)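 CLSI agar dilution MIC testing of clinical isolates of staphylococci and Listeria. S. aureus ATCC 29213 and S. pneumoniae ATCC 49619 served as control strains. The percentage of susceptible isolates was calculated from CLSI breakpoints.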

[4] = system: Corynebacterium sp.; test: Antimicrobial activity against Corynebacterium spp. by agar dilution method; type: functional
[5] = system: Staphylococcus aureus; test: Antimicrobial activity against Heterovancomycin-resistant Staphylococcus aureus by agar dilution method; type: functional
Procedure, shortened: (§3)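 Clinical S. aureus isolates classed as hVISA or VISA by population analysis profiling. MICs by CLSI agar dilution, with S. aureus ATCC 29213 as control strain.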

[6] = system: Streptococcus sp. 'group A'; test: Antimicrobial activity against Group A Streptococcus assessed as susceptible isolates by agar dilution method; type: functional; procedure, shortened: as §1
[7] = system: Streptococcus sp. 'group A'; test: Antimicrobial activity against Group A Streptococcus by agar dilution method; type: functional; procedure, shortened: as §1
[8] = Antimicrobial activity against Group C Streptococcus by agar dilution method; type: functional; details: Streptococcus sp. 'group C'; procedure, shortened: as §1
[9] = Antimicrobial activity against Group G Streptococcus by agar dilution method; type: functional; details: Streptococcus sp. 'group G'; procedure, shortened: as §1
[10] = system: Staphylococcus aureus; test: Antimicrobial activity against vancomycin-resistant Staphylococcus aureus by agar dilution method; type: functional; procedure, shortened: as §3
[11] = system: Streptococcus sp. 'group B'; test: Antimicrobial activity against Group B Streptococcus by agar dilution method; type: functional; procedure, shortened: as §1
[12] = system: Streptococcus mitis; test: Antimicrobial activity against Streptococcus mitis by broth dilution method
[13] = system: Staphylococcus; test: Antimicrobial activity against Coagulase-negative Staphylococcus assessed as susceptible isolates by agar dilution method; type: functional; procedure, shortened: as §2
[14] = system: Staphylococcus aureus; test: Antimicrobial activity against Heterovancomycin-resistant Staphylococcus aureus assessed as susceptible isolates by agar dilution method; type: functional
[15] = system: Staphylococcus aureus; test: Antimicrobial activity against vancomycin-resistant Staphylococcus aureus assessed as susceptible isolates by agar dilution method; type: functional
[16] = Antimicrobial activity against Group C Streptococcus assessed as susceptible isolates by agar dilution method; type: functional, Streptococcus sp. 'group C'; procedure, shortened: as §1
[17] = system: Staphylococcus aureus; test: Antimicrobial activity against methicillin-resistant Staphylococcus aureus by agar dilution method; type: functional
Procedure, shortened: (§4)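 MICs against clinical MRSA or MSSA isolates by CLSI agar dilution, with S. aureus ATCC 29213 as control strain. Percentage of susceptible isolates was calculated from the MICs using CLSI breakpoints.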

[18] = system: Streptococcus pneumoniae; test: Antimicrobial activity against Streptococcus pneumoniae assessed as susceptible isolates by agar dilution method; type: functional; procedure, shortened: as §1
[19] = system: Staphylococcus; test: Antimicrobial activity against Coagulase-negative Staphylococcus by agar dilution method; type: functional; procedure, shortened: as §2
[20] = system: Staphylococcus aureus; test: Antimicrobial activity against methicillin-sensitive Staphylococcus aureus by agar dilution method; type: functional; procedure, shortened: as §4
[21] = system: Streptococcus sp. 'group B'; test: Antimicrobial activity against Group B Streptococcus assessed as susceptible isolates by agar dilution method; type: functional; procedure, shortened: as §1
[22] = system: Staphylococcus aureus; test: Antimicrobial activity against methicillin-sensitive Staphylococcus aureus assessed as susceptible isolates by agar dilution method; type: functional; procedure, shortened: as §4
[23] = system: Staphylococcus aureus; test: Antimicrobial activity against methicillin-resistant Staphylococcus aureus assessed as susceptible isolates by agar dilution method; type: functional; procedure, shortened: as §4

SMILES	MIC50 [2] [µg/mL]	MIC90 [2] [µg/mL]	MIC50 [3] [µg/mL]	MIC90 [3] [µg/mL]	MIC50 [4] [µg/mL]	MIC90 [4] [µg/mL]	MIC50 [5] [µg/mL]	MIC90 [5] [µg/mL]	MIC50 [7] [µg/mL]	MIC90 [7] [µg/mL]	MIC50 [8] [µg/mL]	MIC90 [8] [µg/mL]	MIC50 [9] [µg/mL]	MIC90 [9] [µg/mL]	MIC50 [10] [µg/mL]	MIC90 [10] [µg/mL]	MIC50 [11] [µg/mL]	MIC90 [11] [µg/mL]	MIC50 [12] [µg/mL]	Activity [13] [%]	other results
CN(C)c1ccc(O)c2c1C[C@H]1C[C@H]3[C@H](N(C)C)C(O)=C(C(N)=O)C(=O)[C@@]3(O)C(O)=C1C2=O [MINOCYCLINE]	0.25 (≈ 0.546 µM)	0.25 (≈ 0.546 µM)	0.25 (≈ 0.546 µM)	16 (≈ 35 µM)	2 (≈ 4.37 µM)	16 (≈ 35 µM)	0.25 (≈ 0.546 µM)	0.5 (≈ 1.09 µM)	0.12 (≈ 0.262 µM)	0.25 (≈ 0.546 µM)	0.25 (≈ 0.546 µM)	4 (≈ 8.74 µM)	0.25 (≈ 0.546 µM)	16 (≈ 35 µM)	1 (≈ 2.19 µM)	4 (≈ 8.74 µM)	16 (≈ 35 µM)	32 (≈ 69.9 µM)	0.25 (≈ 0.546 µM)	96	Activity [1]: 75%; MIC [3]: 0.25 µg/mL (≈ 0.546 µM); Activity [6]: 100%; MIC [7]: 0.12 µg/mL (≈ 0.262 µM); MIC [12]: 0.25 µg/mL (≈ 0.546 µM); Activity [14]: 92%; Activity [15]: 96%; Activity [16]: 84%; MIC [17]: 0.25 µg/mL (≈ 0.546 µM); MIC50 [17]: 0.25 µg/mL (≈ 0.546 µM); MIC90 [17]: 0.25 µg/mL (≈ 0.546 µM); Activity [18]: 93%; MIC50 [19]: 0.5 µg/mL (≈ 1.09 µM); MIC90 [19]: 2 µg/mL (≈ 4.37 µM); MIC [20]: 0.25 µg/mL (≈ 0.546 µM); MIC50 [20]: 0.25 µg/mL (≈ 0.546 µM); MIC90 [20]: 0.25 µg/mL (≈ 0.546 µM); Activity [21]: 29%; Activity [22]: 100%
COc1c(N2C[C@@H]3CCCN[C@@H]3C2)c(F)cc2c(=O)c(C(=O)O)cn(C3CC3)c12 [MOXIFLOXACIN]	0.25 (≈ 0.623 µM)	0.25 (≈ 0.623 µM)	0.5 (≈ 1.25 µM)	1 (≈ 2.49 µM)	1 (≈ 2.49 µM)	8 (≈ 19.9 µM)	4 (≈ 9.96 µM)	4 (≈ 9.96 µM)	0.25 (≈ 0.623 µM)	0.5 (≈ 1.25 µM)	0.25 (≈ 0.623 µM)	0.5 (≈ 1.25 µM)	0.25 (≈ 0.623 µM)	0.5 (≈ 1.25 µM)	8 (≈ 19.9 µM)	8 (≈ 19.9 µM)	0.25 (≈ 0.623 µM)	0.5 (≈ 1.25 µM)	0.25 (≈ 0.623 µM)	55	MIC [3]: 0.5 µg/mL (≈ 1.25 µM); Activity [23]: 4%; MIC [7]: 0.25 µg/mL (≈ 0.623 µM); MIC [8]: 0.25 µg/mL (≈ 0.623 µM); MIC [9]: 0.25 µg/mL (≈ 0.623 µM); MIC [10]: 8 µg/mL (≈ 19.9 µM); MIC [11]: 0.25 µg/mL (≈ 0.623 µM); Activity [14]: 8%; Activity [15]: 0%; Activity [18]: 100%; MIC50 [19]: 0.25 µg/mL (≈ 0.623 µM); MIC90 [19]: 8 µg/mL (≈ 19.9 µM); Activity [22]: 92%
COc1cc(Cc2cnc(N)nc2N)cc(OC)c1OC [TRIMETHOPRIM]	1 (≈ 3.44 µM)	4 (≈ 13.8 µM)	0.06 (≈ 0.207 µM)	0.06 (≈ 0.207 µM)	16 (≈ 55.1 µM)	16 (≈ 55.1 µM)	1 (≈ 3.44 µM)	16 (≈ 55.1 µM)	0.5 (≈ 1.72 µM)	1 (≈ 3.44 µM)	0.5 (≈ 1.72 µM)	1 (≈ 3.44 µM)	1 (≈ 3.44 µM)	1 (≈ 3.44 µM)	1 (≈ 3.44 µM)	32 (≈ 110 µM)	1 (≈ 3.44 µM)	1 (≈ 3.44 µM)	4 (≈ 13.8 µM)	48	Activity [23]: 80%; MIC [12]: < 0.008 µg/mL; Activity [14]: 80%; Activity [15]: 71%; MIC50 [17]: 0.25 µg/mL (≈ 0.861 µM); MIC90 [17]: 32 µg/mL (≈ 110 µM); MIC50 [19]: 16 µg/mL (≈ 55.1 µM); MIC90 [19]: 32 µg/mL (≈ 110 µM); MIC50 [20]: 1 µg/mL (≈ 3.44 µM); MIC90 [20]: 2 µg/mL (≈ 6.89 µM); Activity [22]: 92%
CN[C@H](CC(C)C)C(=O)N[C@H]1C(=O)N[C@@H](CC(N)=O)C(=O)N[C@H]2C(=O)N[C@H]3C(=O)N[C@H](C(=O)N[C@H](C(=O)O)c4cc(O)cc(O)c4-c4cc3ccc4O)[C@H](O)c3ccc(c(Cl)c3)Oc3cc2cc(c3O[C@@H]2O[C@H](CO)[C@@H](O)[C@H](O)[C@H]2O[C@H]2C[C@](C)(N)[C@H](O)[C@H](C)O2)Oc2ccc(cc2Cl)[C@H]1O [VANCOMYCIN]	0.12 (≈ 0.0828 µM)	0.25 (≈ 0.173 µM)	1 (≈ 0.69 µM)	1 (≈ 0.69 µM)	0.25 (≈ 0.173 µM)	0.5 (≈ 0.345 µM)	1 (≈ 0.69 µM)	2 (≈ 1.38 µM)	0.25 (≈ 0.173 µM)	0.25 (≈ 0.173 µM)	0.12 (≈ 0.0828 µM)	0.5 (≈ 0.345 µM)	0.12 (≈ 0.0828 µM)	0.12 (≈ 0.0828 µM)	2 (≈ 1.38 µM)	4 (≈ 2.76 µM)	0.25 (≈ 0.173 µM)	0.25 (≈ 0.173 µM)	1 (≈ 0.69 µM)	100	Activity [1]: 100%; MIC [3]: 1 µg/mL (≈ 0.69 µM); Activity [23]: 100%; Activity [6]: 100%; MIC [8]: 0.12 µg/mL (≈ 0.0828 µM); MIC [9]: 0.12 µg/mL (≈ 0.0828 µM); Activity [14]: 96%; Activity [15]: 52%; Activity [16]: 100%; MIC50 [17]: 1 µg/mL (≈ 0.69 µM); MIC90 [17]: 1 µg/mL (≈ 0.69 µM); Activity [18]: 100%; MIC50 [19]: 1 µg/mL (≈ 0.69 µM); MIC90 [19]: 2 µg/mL (≈ 1.38 µM); MIC50 [20]: 1 µg/mL (≈ 0.69 µM); MIC90 [20]: 1 µg/mL (≈ 0.69 µM); Activity [21]: 100%; Activity [22]: 100%
